# Wee1 stabilizer – inhibitors of human Wee1 degradation; P30291; HeLa Luc-Wee1K328M stability, luciferase luminescence; 100% = proteasome inhibitor MG132 effect; reporter increase, % at 5 µM; actives 1.2% (n = 220,000); AID 1321;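 active means activation above the mean of all tested compounds plus 3 SD, set per screening run, cut at about 8.8% in these data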;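 further: cells exposed to compound for 20 h before luminescence read; 0% = DMSO alone and 100% = MG132 at 30 µM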
# RBBP9 inh – inhibitors of human serine hydrolase RBBP9; O75884; recombinant RBBP9, FP-Rh probe fluorescence polarization; inhibition, % at 7.94 µM; actives 0.2% (n = 220,000);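 active means inhibition above the campaign mean of all tested compounds plus 3 SD, cut at about 14% in these data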;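 further: plate controls were DMSO wells with RBBP9 for no effect and wells lacking RBBP9 protein for full effect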
# Target sequence (O75884 whole entry, looked up): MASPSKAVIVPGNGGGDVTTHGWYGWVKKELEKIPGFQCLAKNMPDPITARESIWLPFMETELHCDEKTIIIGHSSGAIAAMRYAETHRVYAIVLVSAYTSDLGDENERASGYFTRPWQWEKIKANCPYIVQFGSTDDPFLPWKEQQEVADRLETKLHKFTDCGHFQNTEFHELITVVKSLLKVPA
#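 system = RBBP9 protein | input = RBBP9 at 2.5 µM in dispensed solution, before mixing | measured by = fluorescence polarization (mP), excitation 525 nm, emission 598 nm | incubation = enzyme-compound preincubation 30 min, then probe labeling 45 min, 25 °C | buffer or medium = Tris-NaCl-Pluronic buffer, pH 8.0 | compound = single dose 7.94 µM | also added = FP-Rh probe, 375 nM dispensing solution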
# Rad51 HR inh – Rad51 (human) homologous recombination inhibition. Q06609. hRad51 DNA strand exchange, fluorescence dequenching. inhibition, % at 10 µM. actives 0.085% (n = 200,000). AID 1385;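 active means inhibition above 40% at the single screening dose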;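 further: 0% = DMSO control wells and 100% = blanks with heterologous ssDNA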
# Target sequence (Q06609 whole entry, looked up): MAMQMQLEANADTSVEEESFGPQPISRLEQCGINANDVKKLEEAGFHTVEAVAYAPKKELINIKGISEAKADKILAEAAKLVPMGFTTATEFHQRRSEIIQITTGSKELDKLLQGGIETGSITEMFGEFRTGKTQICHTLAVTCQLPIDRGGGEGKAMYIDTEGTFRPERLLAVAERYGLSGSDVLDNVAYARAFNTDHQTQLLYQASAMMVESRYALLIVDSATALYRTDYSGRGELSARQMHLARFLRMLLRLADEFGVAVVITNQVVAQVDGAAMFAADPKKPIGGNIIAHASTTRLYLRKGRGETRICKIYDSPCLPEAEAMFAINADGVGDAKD
#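 Assay system: Human Rad51 nucleoprotein filaments preassembled on unlabelled ssDNA | Reagent: Donor/quencher-labelled 47-bp dsDNA substrate | Doses: One concentration, 10 µM final | Times: 37 °C 15-min filament assembly, 30-min compound preincubation, 15-min exchange | Technique: Fluorescein emission 520 nm, excitation 485 nm | Benchmarks: Plate control and blank wells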
# DNA FID counter – fluorescent intercalator displacement, NS3 helicase counter-screen; actives 0.17% (n = 290,000); AID 1845; DNA fluorescent intercalator displacement, fluorescence; inhibition, % at 7.9 µM; in the data active means inhibition above about 37%;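 further: 0% = vehicle and 100% = reference compound; higher means more ethidium bromide displaced from hairpin DNA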
# Wee1 degr conf – confirmation of human Wee1 degradation inhibitors; shares compounds with Wee1 stabilizer; HeLa Luc-Wee1K328M degradation, luminescence; vehicle 0%, proteasome-blocked wells 100%; activation, % at 5 µM; actives 4% (n = 1,100); AID 1410; in the data active means activation above about 8.9%
# * = called active by the depositor; x = not tested or not shown. Hits are enriched below; roughly 1.2% of the tested compounds scored in any of these assays.
SMILES,Wee1 stabilizer,RBBP9 inh,Rad51 HR inh,DNA FID counter,Wee1 degr conf
Nc1c2c(nc3sc4c(c13)CCCC4)-c1ccccc1CC2,18*,-6,x,-1,1
COC(=O)C1(C)NC(c2ccc(O)cc2)C2C(=O)N(c3ccc(C)cc3)C(=O)C21 (configuration not stated),x,x,x,-5,x
Cc1ccc(/C=C/C(=O)c2ccc(O)cc2)cc1,17*,-6,8,-2,0
CC1CCCCN1CC(=O)NC(=O)NCc1ccccc1 (configuration not stated),18*,2,1,-7,5
Cc1ccc(NC2CCCN(C(=O)CCn3nccc3C)C2)cc1C (configuration not stated),x,x,x,-26,x
CCC(C)c1ccc(NC(=S)NCc2ccccc2OC)cc1 (configuration not stated),17*,3,26,-19,2
COc1ccc(C(=O)N(c2ccc(OC)cc2)S(=O)(=O)c2cccs2)cc1,-3,-4,-2,-6,x
COc1ccc(-c2cc(=O)oc3cc(OCC(C)=O)ccc23)cc1,17*,-5,4,-17,1
c1ccc(C2Nc3ccccc3-c3nc4ccccc4n32)cc1 (configuration not stated),15*,-3,4,0,-3
CC(=O)c1sc(NC(=O)c2ccccc2F)nc1-c1ccccc1,14*,-14,-5,-10,2
Nc1[nH]c(N=NC(=O)c2ccccc2O)c2ccccc12,14*,0,x,-3,2
CCOC(=O)c1ccc(NC(=S)Nc2cccc(N)n2)cc1,18*,-1,-6,-2,1
O=C(CCS(=O)(=O)c1ccccc1)Nc1ccc(N2CCOCC2)cc1,11*,-4,-7,-1,-2
Cc1ccnc(NC(=O)c2cc3ccccc3oc2=O)c1,13*,-8,-1,1,5
Cc1ccccc1-n1cc(-c2ccc(Br)cc2)nc1SCC(N)=O,13*,-8,-18,-31,3
CC(=O)c1cccc(NC(=O)C2CC(c3ccc(F)cc3)=NO2)c1 (configuration not stated),26*,-6,-2,-17,-3
OC(COc1ccc(OCC(O)CN2CCCCC2)cc1)CN1CCCCC1 (configuration not stated),x,x,x,14,x
Cc1cc(Cl)ccc1NC(=S)NC1CCCC1,x,x,x,-5,x
CCOCC(=O)Nc1nc(C)cc(C)n1,11*,7,-9,2,1
CCC(=O)Nc1ccc(-c2cc3ccccc3oc2=O)cc1,22*,1,12,-4,6
Cc1ccc(C(C)(C)NC(=O)C2CCC(=O)N(Cc3ccccc3F)C2)cc1 (configuration not stated),x,x,x,-28,x
O=[N+]([O-])c1ccc(COc2cccc(CNc3ccc(F)cc3)c2)cc1,15*,-6,8,10,0
Cc1sc2ncn(CC(=O)NCCCC(=O)Nc3ccc(C(C)C)cc3)c(=O)c2c1C,x,x,x,-22,x
CCOC(=O)/C(C#N)=C/c1ccc(N2CCN(C)CC2)cc1,1,-5,0,4,x
COc1ccc(C(=O)/C=C/Nc2cc(C)ccn2)cc1,2,-5,-11,-12,x
SMILES,Wee1 stabilizer,RBBP9 inh,Rad51 HR inh,DNA FID counter,Wee1 degr conf
COc1ccc(NC(=S)Nc2ccccc2C(F)(F)F)cc1,17*,5,20,-2,1
Cc1ccc(OCC(=O)N/N=C2/SCC(=O)N2Cc2ccco2)cc1,12*,-1,x,-14,2
C(=N\Nc1nccc(-c2cccnc2)n1)/c1ccccc1,0,-7,2,-18,x
COc1cc(/C=N/NC(=O)c2ccc(CSc3nncn3C)cc2)cc(OC)c1O,11*,4,-12,-9,-2
Cc1nn(-c2ccc(N3CCCCC3)nn2)c(C)c1CCC(=O)Nc1ccc(F)c(F)c1,x,x,x,-37,x
Cc1cccc(OCC(=O)O/N=C(\N)c2ccccn2)c1C,11*,10,7,-13,4
Cc1ccccc1-n1cnnc1SCC(=O)Nc1cccnc1Cl,15*,-1,0,-10,0
COc1ccc(OCCn2c(=O)sc3ccccc32)cc1,13*,3,22,-16,1
CCn1c(O)c(C=Nc2ccccc2)oc1=S,14*,-10,18,1,0
CCN1C(=O)CC(N2CCN(c3ccc(C(=O)c4ccccc4)cc3)CC2)C1=O (configuration not stated),6,-4,5,-30,x
COCCCn1c(SCC(=O)Nc2cccc(C)n2)nnc1-c1ccco1,-2,0,7,-15,x
Cc1ccc(NC(=O)CS(=O)c2ccccc2N)c(C)c1 (configuration not stated),x,x,x,-3,x
Fc1cccc(/C=N/Nc2nc3ccccc3[nH]2)c1,11*,-1,3,6,0
CCCS(=O)(=O)N1CCC(C(=O)NCCCOC)CC1,-2,2,-2,1,x
CCc1ccc(-c2nc(CS(=O)CC(=O)NCCCN3CCOCC3)c(C)o2)cc1 (configuration not stated),x,x,x,4,x
Oc1ccc(NCc2cccc(OCc3ccc(F)cc3)c2)cc1,-3,-1,9,1,x
CC(C)c1ccc(/C=N/NC(=O)c2cccc(Cl)c2)cc1,14*,-6,x,-8,6
O=C(Nc1ccc(O)cc1)c1c(O)c2c([nH]c1=O)CCCC2,14*,-5,6,1,6
Cc1cccc(NC(=O)c2cnc3sccn3c2=O)c1,24*,-7,x,-9,-1
O=C(Cn1ncc2c3ccccc3n(Cc3cccc(Cl)c3)c2c1=O)NCc1ccccn1,x,x,x,-46,x
CCS(=O)(=O)N1CCN(c2ccc([N+](=O)[O-])c(NCC3CCCO3)c2)CC1 (configuration not stated),12*,-7,x,0,1
CN(C)S(=O)(=O)c1ccc(N2CCCC2)c(C(=O)N2CCN(c3ccc([N+](=O)[O-])cc3)CC2)c1,3,3,1,-1,x
Oc1cccc2ccc[n+](CC(O)Cn3c4ccccc4c4ccccc43)c12 (configuration not stated),18*,6,4,39*,-1
O=C(c1ccc(CS(=O)c2cccc(Cl)c2)o1)N1CCN(c2ccccn2)CC1 (configuration not stated),x,x,x,-49,x
c1cnc(N2CCN(c3nc4ccccc4n4cnnc34)CC2)nc1,-2,-5,-1,-11,x
CCOc1ccc(Cn2ccnc2)cc1[N+](=O)[O-],16*,-5,-7,5,0
CCN1C(=O)c2cccc3c(NC(=O)c4ccc(S(=O)(=O)N5CCOCC5)cc4)ccc1c23,1,2,5,-24,x
COc1ccccc1NC(=O)/C(C#N)=C/c1cccnc1,x,x,x,-14,x
